Data as given in PMC9049778 (RSC Advances, 2020).

Legend:
[1] = test system: lung adenocarcinoma H1650; assay: MTT assay, H1650; assay type: cell-based; conditions: Homo sapiens, NCI-H1650, 24 h, read-out: IC50 ± S.D. H1650
How it was run: (§1)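 Cell lines from ATCC were seeded at 10^4 cells per well in 100 μL medium. They were exposed to the test compound for 24 h at 37 °C under 5% CO2. Then 10 μL MTT (5.0 mg mL−1) was added for 4 h at 37 °C. Cells were lysed in isopropanol/conc. HCl/Triton X100 for 10 min at room temperature with shaking. Formazan was read at 570 nm, in triplicate.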

[2] = test system: human colon adenocarcinoma HT-29; assay: MTT assay, HT-29; assay type: cell-based; conditions: read-out: IC50 ± S.D. HT-29, 24 h, mean of 3 independent experiments
How it was run: as §1

[3] = test system: human promyelocytic leukemia HL-60; assay: MTT assay, HL-60; assay type: cell-based; conditions: read-out: IC50 ± S.D. HL-60, 24 h, mean of 3 independent experiments
How it was run: as §1

[4] = target: PIM-2 (Homo sapiens, UniProt Q9P1W9); assay: PIM-2 kinase assay; assay type: biochemical
How it was run: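 Luminescent ADP-Glo readout of ADP formed. Enzyme, substrate, ATP and inhibitor were diluted in kinase buffer, with 5% DMSO as vehicle. The kinase reaction ran 60 min at room temperature. ADP-Glo Reagent was then added for 40 min, followed by Kinase Detection Reagent for 30 min, both at room temperature, before luminescence was recorded.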

[5] = target: PIM-3 (Homo sapiens, UniProt Q86V86); assay: PIM-3 kinase assay; assay type: biochemical
How it was run: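 Radiometric filter assay. Active PIM-3 was mixed with substrate (1 mg mL−1 stock) and started with [33P]-ATP cocktail (250 μM ATP stock), then held 15 min at 30 °C. Aliquots were spotted onto P81 phosphocellulose, washed three times for about 10 min each in 1% phosphoric acid, and scintillation-counted. A no-substrate blank was subtracted. Kinase specific activity came from corrected cpm, ATP specific activity, time and enzyme amount.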

[6] = target: PIM-1 (Homo sapiens, UniProt P11309); assay: PIM-1 kinase assay; assay type: biochemical
[7] = target: PIM-1 kinase; conditions: read-out: IC50 against PIM-1 kinase enzyme; cited from earlier work

Chain of PIM-2 (Q9P1W9 whole entry): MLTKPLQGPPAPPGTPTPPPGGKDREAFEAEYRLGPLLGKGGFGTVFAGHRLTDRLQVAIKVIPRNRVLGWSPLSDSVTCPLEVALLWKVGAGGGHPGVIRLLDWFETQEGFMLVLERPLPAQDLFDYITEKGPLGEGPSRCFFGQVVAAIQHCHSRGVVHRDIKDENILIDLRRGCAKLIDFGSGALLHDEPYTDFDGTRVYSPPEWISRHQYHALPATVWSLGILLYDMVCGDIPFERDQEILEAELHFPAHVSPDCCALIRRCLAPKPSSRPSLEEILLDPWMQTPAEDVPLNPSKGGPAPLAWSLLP
Chain of PIM-1 (P11309 whole entry): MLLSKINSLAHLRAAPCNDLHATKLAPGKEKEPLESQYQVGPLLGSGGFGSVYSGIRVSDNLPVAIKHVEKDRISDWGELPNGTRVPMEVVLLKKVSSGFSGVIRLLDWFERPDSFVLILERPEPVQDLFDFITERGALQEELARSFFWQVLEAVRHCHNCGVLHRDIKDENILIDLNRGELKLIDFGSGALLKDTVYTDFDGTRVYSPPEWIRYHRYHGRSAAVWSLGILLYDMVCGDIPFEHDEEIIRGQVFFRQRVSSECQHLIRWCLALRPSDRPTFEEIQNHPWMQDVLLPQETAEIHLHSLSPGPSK

Row | SMILES | IC50 [1] [nM] | IC50 [4] [nM] | IC50 [5] [nM] | also measured
1 | COc1ccc(/C=C/C(=O)CC2(O)C(=O)Nc3cc(Br)ccc32)cc1 (centres unmarked) [Compound 4, (E)-6-bromo-3-hydroxy-3-(4-(4-methoxyphenyl)-2-oxobut-3-enyl) indolin-2-one] | > 100000 | – | – | –
2 | COc1ccc(/C=C/C(=O)/C=C2/C(=O)Nc3cc(Br)ccc32)cc1 [Compound 5, (E)-6-bromo-3-((E)-4-(4-methoxyphenyl)-2-oxobut-3-enylidene)indolin-2 one] | > 100000 | – | – | IC50 [2]: 1700 nM; IC50 [3]: 1400 nM
3 | Nc1nccc(-c2c[nH]c3ccc(Br)cc23)n1 [Meridianin C, 4-(5-bromo-1H-indol-3-yl)pyrimidin-2-amine] | – | – | – | IC50 [7]: 1440 nM

Further lines, with some results ahead:

Row | IC50 [1] [nM] | IC50 [4] [nM] | IC50 [5] [nM] | SMILES | also measured
4 | > 100000 | 220 ± 10 | 360 ± 12 | COc1ccc(/C=C/C(/C=C2/C(=O)Nc3cc(Br)ccc32)=N\O)cc1 [Compound 6, (E)-6-bromo-3-((2E,3E)-2-(hydroxyimino)-4-(4-methoxyphenyl)but-3-enylidene)indolin-2-one] | IC50 [6]: 470 ± 13 nM
5 | – | 640 ± 10 | 830 ± 13 | O=c1c(O)c(-c2ccc(O)c(O)c2)oc2cc(O)cc(O)c12 [Querecitin, quercetin, reference compound] | –
